{"source": "ChEMBL document CHEMBL1122809", "about": "“Improved synthesis and antitumor activity of 2-bromo-2'-deoxyadenosine” (1984)", "key": {"L1210 [1]": {"system": "L1210", "test": "Antitumor activity expressed as life span was determined against inoculated L1210 leukemia cells (1*10e5) in mice by 11.3 mg/kg dosage of compound (qd (x 3), for days 1, 4, 7,10,13,16)", "type": "functional, Mus musculus", "summary_of_the_method": "(§1)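 Female mice (~18 g, housed six per cage) received L1210 cells intraperitoneally on day 0. Drug was made fresh and injected at 0.01 mL/g; the stated dose is per injection. Controls received the same volume of 0.154 M NaCl. Survival was followed, with deaths assigned to tumour by necropsy or to drug toxicity by set criteria. Life span is given as mean ± SD.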"}, "L1210 [2]": {"system": "L1210", "test": "Antitumor activity expressed as life span was determined against inoculated L1210 leukemia cells (1*10e5) in mice by 22.5 mg/kg dosage of compound (qd (x 3), for days 1, 4, 7)", "type": "functional, Mus musculus", "summary_of_the_method": "as §1"}, "L1210 [3]": {"system": "L1210", "test": "Antitumor activity expressed as life span was determined against inoculated L1210 leukemia cells (1*10e5) in mice by 22.5 mg/kg dosage of compound (qd (x 3), for days 1, 4, 7,10,13,16)", "type": "functional, Mus musculus", "summary_of_the_method": "as §1"}, "L1210 [4]": {"system": "L1210", "test": "Antitumor activity expressed as life span was determined against inoculated L1210 leukemia cells (1*10e5) in mice by 45 mg/kg dosage of compound (qd (x 3), for days 1,5,9)", "type": "functional, Mus musculus", "summary_of_the_method": "as §1"}, "L1210 [5]": {"system": "L1210", "test": "Antitumor activity expressed as life span was determined against inoculated L1210 leukemia cells (1*10e6) in mice by 110 mg/kg dosage of compound (qd (x 3), for days 1, 4, 7)", "type": "functional, Mus musculus", "summary_of_the_method": "as §1"}, "L1210 [6]": {"system": "L1210", "test": "Antitumor activity expressed as life span was determined against inoculated L1210 leukemia cells (1*10e6) in mice by 110 mg/kg dosage of compound (qd (x 3), for days 1- 7)", "type": "functional, Mus musculus", "summary_of_the_method": "as §1"}, "L1210 [7]": {"system": "L1210", "test": "Antitumor activity expressed percentage increase in life span was determined against inoculated L1210 leukemia cells (1*10e5) in mice by 5.6 mg/kg dosage of compound (qd (x 3), for days 1, 4, 7)", "type": "functional", "details": "Mus musculus", "summary_of_the_method": "(§2)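 L1210 cells were given intraperitoneally to female mice (~18 g). Freshly prepared drug was injected at 0.01 mL/g, dose per injection, and saline-injected controls were run. The end point was duration of survival. ILS was calculated as percent increase in mean life span over controls. Mice surviving 60 days or more counted as long-term survivors, scored as 60 days.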"}, "M5076 [8]": {"system": "M5076", "test": "Antitumor activity was evaluated by measuring mean life span in tumor (M5076) inoculated mice at 11.3 mg/kg (qd3hx8),days 1-34", "type": "functional, Mus musculus", "summary_of_the_method": "(§3)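 Female mice of about 18 g received subcutaneous M5076 implants matching those used for serial passage. Drug was freshly prepared and injected at 0.01 mL/g every 3 h (×8) on every 3rd day from day 1 to day 34, with the dose stated per injection. Controls received 0.154 M NaCl. Groups held 18 mice (11 in one group). Mean life span was reported as mean ± SD, and tumor volume was also assessed.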"}, "L1210 [9]": {"system": "L1210", "test": "Antitumor activity expressed percentage increase in life span was determined against inoculated L1210 leukemia cells (1*10e6) in mice by 110 mg/kg dosage of compound (qd (x 3), for days 1, 4, 7)", "type": "functional", "details": "Mus musculus", "summary_of_the_method": "as §2"}, "L1210 [10]": {"system": "L1210", "test": "Antitumor activity expressed as life span was determined against inoculated L1210 leukemia cells (1*10e6) in mice by 22.5 mg/kg dosage of compound (qd (x 3), for days 1, 4, 7,10,13,16)", "type": "functional, Mus musculus", "summary_of_the_method": "as §1"}, "L1210 [11]": {"system": "L1210", "test": "Antitumor activity expressed as life span was determined against inoculated L1210 leukemia cells (1*10e6) in mice by 45 mg/kg dosage of compound (qd (x 3), for days 1, 4, 7)", "type": "functional, Mus musculus", "summary_of_the_method": "as §1"}, "L1210 [12]": {"system": "L1210", "test": "Antitumor activity expressed percentage increase in life span was determined against inoculated L1210 leukemia cells (1*10e5) in mice by 11.3 mg/kg dosage of compound (qd (x 3), for days 1, 4, 7,10,13,16)", "type": "functional", "details": "Mus musculus", "summary_of_the_method": "as §2"}, "L1210 [13]": {"system": "L1210", "test": "Antitumor activity expressed percentage increase in life span was determined against inoculated L1210 leukemia cells (1*10e5) in mice by 22.5 mg/kg dosage of compound (qd (x 3), for days 1,5,9)", "type": "functional", "details": "Mus musculus", "summary_of_the_method": "as §2"}, "L1210 [14]": {"system": "L1210", "test": "Antitumor activity expressed percentage increase in life span was determined against inoculated L1210 leukemia cells (1*10e6) in mice by 140 mg/kg dosage of compound (qd (x 3), for days 1, 4, 7)", "type": "functional", "details": "Mus musculus", "summary_of_the_method": "as §2"}, "L1210 [15]": {"system": "L1210", "test": "Antitumor activity expressed percentage increase in life span was determined against inoculated L1210 leukemia cells (1*10e6) in mice by 45 mg/kg dosage of compound (qd (x 3), for days 1, 4, 7)", "type": "functional", "details": "Mus musculus", "summary_of_the_method": "as §2"}, "M5076 [16]": {"system": "M5076", "test": "Antitumor activity was evaluated by measuring mean life span in tumor (M5076) inoculated mice at 22.5 mg/kg (qd3hx8),days 1,4,7,15,18,21", "type": "functional, Mus musculus", "summary_of_the_method": "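Female mice of about 18 g received subcutaneous M5076 implants like those used for serial passage. Drug was prepared just before use and injected at 0.01 mL/g every 3 h (×8) on days 1, 4, 7, 15, 18 and 21, with the dose stated per injection. Controls received 0.154 M NaCl, and groups held 18 mice. Survival and tumor volume were recorded, and %ILS was derived from mean life span.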"}, "M5076 [17]": {"system": "M5076", "test": "Antitumor activity was evaluated by measuring mean life span in tumor (M5076) inoculated mice at 22.5 mg/kg (qd3hx8),days 1-34", "type": "functional, Mus musculus", "summary_of_the_method": "as §3"}, "M5076 [18]": {"system": "M5076", "test": "Antitumor activity was evaluated by measuring mean life span in tumor (M5076) inoculated mice at 5.6 mg/kg (qd3hx8),days 1-34", "type": "functional, Mus musculus", "summary_of_the_method": "as §3"}, "L1210 [19]": {"system": "L1210", "test": "Antitumor activity expressed percentage increase in life span was determined against inoculated L1210 leukemia cells (1*10e6) in mice by 5.6 mg/kg dosage of compound (qd (x 3), for days 1, 4, 7)", "type": "functional", "details": "Mus musculus", "summary_of_the_method": "as §2"}, "L1210 [20]": {"system": "L1210", "test": "Antitumor activity expressed percentage increase in life span was determined against inoculated L1210 leukemia cells (1*10e6) in mice by 50 mg/kg dosage of compound (qd (x 3), for days 1- 7)", "type": "functional", "details": "Mus musculus", "summary_of_the_method": "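Female mice of about 18 g (BDF1, DBA/2 or C57Bl/6 stocks used) were inoculated intraperitoneally with 1 × 10^6 L1210 cells. Freshly prepared drug was given once daily from about 24 h after inoculation at 0.01 mL/g, with the dose stated per injection. Controls received 0.154 M NaCl, and groups held 6 mice. %ILS was taken from mean survival, with mice alive at 60 days or more counted as 60 days.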"}, "L1210 [21]": {"system": "L1210", "test": "Antitumor activity expressed as life span was determined against inoculated L1210 leukemia cells (1*10e6) in mice by 5.6 mg/kg dosage of compound (qd (x 3), for days 1, 4, 7,10,13,16)", "type": "functional, Mus musculus", "summary_of_the_method": "as §1"}, "L1210 [22]": {"system": "L1210", "test": "Antitumor activity expressed as life span was determined against inoculated L1210 leukemia cells (1*10e6) in mice by 50 mg/kg dosage of compound (qd (x 3), for days 1- 7)", "type": "functional, Mus musculus", "summary_of_the_method": "as §1"}, "L1210 [23]": {"system": "L1210", "test": "Antitumor activity expressed as life span was determined against inoculated L1210 leukemia cells (1*10e6) in mice by 140 mg/kg dosage of compound (qd (x 3), for days 1, 4, 7)", "type": "functional, Mus musculus", "summary_of_the_method": "as §1"}, "B16 melanoma (mouse)": {"system": "B16 melanoma (mouse)", "test": "Antitumor activity expressed percentage increase in life span was determined against inoculated B16 melanoma in mice by 22.5 mg/kg dosage of compound (qd3hx8), for days 1,4,7,10"}}, "data": [{"smiles": "Nc1nc(Br)nc2c1ncn2[C@H]1C[C@H](O)[C@@H](CO)O1", "values": [{"measurement": "Life span", "setting": "L1210 [1]", "value": 18.67, "unit": "days"}, {"measurement": "Life span", "setting": "L1210 [2]", "value": 23.75, "unit": "days"}, {"measurement": "Life span", "setting": "L1210 [3]", "value": 20.67, "unit": "days"}, {"measurement": "Life span", "setting": "L1210 [4]", "value": 37.73, "unit": "days"}, {"measurement": "Life span", "setting": "L1210 [5]", "value": 8.17, "unit": "days"}, {"measurement": "Life span", "setting": "L1210 [6]", "value": 4.17, "unit": "days"}, {"measurement": "ILS at 5.6 mg/kg", "setting": "L1210 [7]", "value": 60, "unit": "%"}, {"measurement": "Life span", "setting": "M5076 [8]", "value": 39.72, "unit": "days"}, {"measurement": "ILS at 110 mg/kg", "setting": "L1210 [9]", "value": 29, "unit": "%"}, {"measurement": "Life span", "setting": "L1210 [10]", "value": 16.08, "unit": "days"}, {"measurement": "Life span", "setting": "L1210 [11]", "value": 13.5, "unit": "days"}, {"measurement": "ILS at 11.3 mg/kg", "setting": "L1210 [12]", "value": 128, "unit": "%"}, {"measurement": "ILS at 22.5 mg/kg", "setting": "L1210 [13]", "value": 176, "unit": "%"}, {"measurement": "ILS at 140 mg/kg", "setting": "L1210 [14]", "value": 26, "unit": "%"}, {"measurement": "ILS at 45 mg/kg", "setting": "L1210 [15]", "value": 113, "unit": "%"}, {"measurement": "Life span", "setting": "M5076 [16]", "value": 43.33, "unit": "days"}, {"measurement": "Life span", "setting": "M5076 [17]", "value": 46.41, "unit": "days"}, {"measurement": "Life span", "setting": "M5076 [18]", "value": 34.44, "unit": "days"}, {"measurement": "ILS at 5.6 mg/kg", "setting": "L1210 [19]", "value": 75, "unit": "%"}, {"measurement": "ILS at 50 mg/kg", "setting": "L1210 [20]", "value": 42, "unit": "%"}, {"measurement": "Life span", "setting": "L1210 [21]", "value": 10.5, "unit": "days"}, {"measurement": "Life span", "setting": "L1210 [22]", "value": 9, "unit": "days"}, {"measurement": "Life span", "setting": "L1210 [23]", "value": 8, "unit": "days"}, {"measurement": "ILS at 22.5 mg/kg", "setting": "B16 melanoma (mouse)", "value": 50, "unit": "%"}]}]}
